Calls of active or inactive are those of the source.
Tests used:
Mus musculus [1] = test: Anti-tumor activity against TH-MYCN +/+ transgenic neuroblastoma 129x1/SvJ.Tg (TH-MYCN)41Waw/Nci mouse model assessed as reduction in tumor growth at 10 mg/kg, ip measured upto 7 days by ultrasound imaging analysis; type: functional, organism-based; conditions: time <= 7.0 day
Outline: (§1)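 Homozygous TH-MYCN+/+ mice (129×1/SvJ background, genotyped) with spontaneous neuroblastoma dosed IP, vehicle n = 7, 10 mg/kg n = 8, six treatments; a 100 mg/kg group got three. Tumor burden by abdominal ultrasound under 1–3% isoflurane; tumors excised and weighed at end; groups compared by t-test.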

[2] = Downregulation of VDR expression in human BE2C cells at 1 uM incubated for 24 hrs by western blot analysis relative to control; type: functional, BE(2)-C
Outline: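 BE(2)-C neuroblastoma cells were treated for 24 h and immunoblotted for VDR, with β-actin or α-tubulin as loading control. Band intensities are reported as normalized densitometry.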

[3] = Toxicity in NSG mouse xenografted with human ES2 cells assessed as body weight change at 10 mg/kg, ip measured upto 30 days; type: organism-based; conditions: in vivo, 720 h, time < 30 day
Kelly = test: Cytotoxicity against human Kelly cells assessed as reduction in cell viability incubated for 48 hrs by MTS assay; type: functional, cell-based; conditions: dose 0.1-10 µM, DDE = dose-dependent effect
Outline: (§2)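 Neuroblastoma lines seeded 5,000 cells/well, attached overnight, treated 48 h in complete medium (DMSO ≤0.2%); MTS reagent 1:10 in fresh RPMI 2–4 h, absorbance 490 nm.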

Tumor cell line = test: Cytotoxicity against tumor cells in TH-MYCN +/+ transgenic neuroblastoma 129x1/SvJ.Tg (TH-MYCN)41Waw/Nci mouse model assessed as reduction in cell viability at 0.1 to 10 uM measured after 3 days by MTS assay; type: functional, cell-based; conditions: dose 0.1-10 µM, time 3.0 day
Outline: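 Tumor cells mechanically dissociated from tumors of three homozygous TH-MYCN mice, grown as spheres in RPMI1640 with 20% FBS, 2-mercaptoethanol, pyruvate and NEAA; treated 3 days; viability by MTS; spheres imaged by light microscopy.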

PANC-1 = test: Anti-tumor activity against human PANC-1 cells xenografted in NSG mouse assessed as reduction in tumor growth at 10 mg/kg, ip measured on day 12; type: functional, organism-based; conditions: time 12.0 day
Outline: (§3)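 NSG mice implanted subcutaneously with 1 million D283, PANC-1 or BXPC-3 cells in matrigel/DMEM 1:1; once palpable, 10 mg/kg IP M–F vs vehicle; volume (length × width2)[…], % change; endpoint 2000 mm3; tumors excised and weighed; unpaired t-test.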

BXPC-3 = test: Anti-tumor activity against human BXPC-3 cells xenografted in NSG mouse assessed as reduction in tumor growth at 10 mg/kg, ip measured on day 18; type: functional, organism-based; conditions: time 18.0 day; outline: as §3
ES-2 = test: Anti-tumor activity against human ES2 cells xenografted in NSG mouse assessed as reduction in tumor volume at 10 mg/kg, ip measured upto 30 days; type: functional, organism-based; conditions: time <= 30.0 day
Outline: (§4)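 NSG mice, 6–8 weeks, injected subcutaneously in right flank with ES2 (250,000) or SH-SY5Y/BE(2)C (1 million) cells in cold matrigel/serum-free RPMI 1:1. Once palpable, 10 mg/kg IP M–F vs vehicle; volume (length × width2)[…]; BE(2)C and ES2 monitored alternate days; endpoint 2000 mm3; % change in volume, t-test.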

[4] = Toxicity in TH-MYCN +/+ transgenic neuroblastoma 129x1/SvJ.Tg (TH-MYCN)41Waw/Nci mouse model assessed as effect on patrolling monocytes/DC+ cells population at 10 mg/kg, ip qd by flow cytometry; type: organism-based; conditions: in vivo
Outline: (§5)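 Immune cells isolated from TH-MYCN tumor-bearing mice treated with vehicle or compound; CD45+, CD4+, CD8+, macrophage, patrolling monocyte/DC and CD11b+ populations quantified by flow cytometry with characterized markers.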

HEK-293T = test: Cytotoxicity against HEK-293T cells assessed as inhibition of cell proliferation upto 100 uM incubated for 18 hrs by MTS assay; type: toxicity, cell-based; conditions: human
[5] = molecular target: T1, Vitamin D3 receptor (Homo sapiens) (UniProt P11473); test: Antagonist activity at VDR in human 2008 cells assessed as suppression of RXR-alpha expression at 250 nM incubated for 18 hrs by western blot analysis relative to control; type: cell-based; conditions: filed as antagonist
T1 sequence (whole entry): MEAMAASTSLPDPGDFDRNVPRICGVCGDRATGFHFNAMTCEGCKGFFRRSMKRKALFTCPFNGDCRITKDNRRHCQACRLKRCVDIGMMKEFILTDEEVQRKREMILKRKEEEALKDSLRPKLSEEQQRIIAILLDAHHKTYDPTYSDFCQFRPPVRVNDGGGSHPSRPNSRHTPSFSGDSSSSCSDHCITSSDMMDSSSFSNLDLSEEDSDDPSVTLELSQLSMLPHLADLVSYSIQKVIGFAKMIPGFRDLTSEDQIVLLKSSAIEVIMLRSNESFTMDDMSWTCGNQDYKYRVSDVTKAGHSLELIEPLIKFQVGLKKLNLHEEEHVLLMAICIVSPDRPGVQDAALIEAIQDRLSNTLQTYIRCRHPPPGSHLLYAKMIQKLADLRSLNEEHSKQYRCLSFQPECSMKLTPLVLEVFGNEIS
Outline: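 2008 ovarian cancer cells exposed 250 nM, 18 h; immunoblot with loading control (GAPDH for RXR-α, α-tubulin for Importin-4); band densitometry normalized to loading control.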

Caov-3 cell line = test: Cytotoxicity against human Caov-3 cell line assessed as reduction in cell viability incubated for 24 hrs by MTS assay; type: functional, cell-based; conditions: dose 0.25-1.25 µM, DDE = dose-dependent effect
Outline: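 Ovarian lines seeded 5,000 cells/well, attached overnight, treated 24 h in complete medium (DMSO ≤0.2%); MTS reagent 1:10 in fresh RPMI 2–4 h, absorbance 490 nm; triplicate, % of DMSO-treated cells.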

Mus musculus [6] = test: Downregulation of VDR expression in tumor of NSG mouse xenografted with human SK-OV-3 cells at 10 mg/kg, ip by confocal microscopy based immunohistochemistry analysis; type: functional, organism-based
[7] = molecular target: T1, Vitamin D3 receptor (Homo sapiens); test: Antagonist activity at VDR LBD (unknown origin) transfected in HEK-293T cells assessed as inhibition of 1,25(OH)2D3-induced receptor transactivation incubated for 16 hrs by Bright-Glo luciferase assay; type: cell-based; conditions: filed as antagonist
Outline: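 HEK293T on matrigel, lipid-transfected with VDR-CMV plasmid and CYP24A1-luciferase reporter; after 16 h, replated at 15,000 cells/well, compound added 4 h later together with 10 nM 1,25(OH)2D3; 16 h at 37 °C, 5% CO2; luminescence read. At least two independent experiments in quadruplicate; nonlinear regression, variable slope.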

[8] = Toxicity in TH-MYCN +/+ transgenic neuroblastoma 129x1/SvJ.Tg (TH-MYCN)41Waw/Nci mouse model assessed as effect on CD8+ cells population at 10 mg/kg, ip qd by flow cytometry; type: organism-based; conditions: in vivo; outline: as §5
BE(2)-C = test: Anti-tumor activity against human BE2C cells xenografted in NSG mouse assessed as reduction in tumor volume at 10 mg/kg, ip measured for 5 to 8 days; type: functional, organism-based; conditions: time 5-8 day; outline: as §4
Mus musculus [9] = test: Anti-tumor activity against tumor cells in TH-MYCN +/+ neuroblastoma 129x1/SvJ.Tg (TH-MYCN)41Waw/Nci mouse model assessed as reduction in tumor volume administered intraperitoneally measured on day 7 by ultrasound imaging analysis; type: functional, organism-based; conditions: route ip, time 7.0 day, DDE = dose-dependent effect; outline: as §1
[10] = molecular target: T1, Vitamin D3 receptor (Homo sapiens); test: Antagonist activity at VDR in human BE2C cells assessed as reduction in cyclin-D expression at 1 uM incubated for 24 hrs by western blot analysis relative to control; type: cell-based; conditions: filed as antagonist
Outline: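 BE(2)-C cells given 1 μM for 24 h; immunoblot with β-actin or α-tubulin loading control; normalized densitometry.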

[11] = molecular target: T1, Vitamin D3 receptor (Homo sapiens); test: Antagonist activity at VDR LBD (unknown origin) using Alexa Fluor 647-labeled SRC2-3 as substrate incubated for 2 hrs in presence of calcitriol by fluorescence polarization assay; conditions: filed as antagonist
Outline: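 VDR-LBD (0.1 μM) with Alexa Fluor 647-labelled SRC2-3 (17.5 nM) and 10 nM 1,25(OH)2D3 in 25 mM PIPES, 50 mM NaCl, 0.01% NP-40, pH 6.75. Compounds were serially diluted 1:2 from 10 mM DMSO stocks and incubated 2 h. Polarization was read at 635/685 nm. Three independent experiments in quadruplicate; IC50 by variable-slope nonlinear regression.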

SK-OV-3 = test: Anti-tumor activity against human SK-OV-3 cells xenografted in nude mouse assessed as reduction in tumor growth at 10 mg/kg, ip measured for 1 to 39 days; conditions: time 1-39 day
SK-N-AS = test: Cytotoxicity against human SK-N-AS cells assessed as reduction in cell viability incubated for 48 hrs by MTS assay; type: functional, cell-based; conditions: dose 0.1-10 µM, DDE = dose-dependent effect; outline: as §2

CC(C)CCC[C@@H](C)[C@H]1CC[C@@H]2[C@]1(C)CCC1[C@]23C=C[C@]2(C[C@@H](OC(=O)CBr)CC[C@]12C)n1c(=O)n(C)c(=O)n13 (stereo partly specified)
0.29: fold change (FC) [5]
0.83: fold change (FC) [2]
20.8 µM: Activity [7]
active: Activity (Mus musculus [1]) | Activity (Kelly) Dde | Activity (Tumor cell line) | Activity (PANC-1) | Activity (BXPC-3) | Activity (ES-2) | Activity (Caov-3 cell line) Dde | inhibition (Mus musculus [6]) | Activity (BE(2)-C) | Activity (Mus musculus [9]) Dde | Activity (SK-OV-3) | Activity (SK-N-AS) Dde
2.9 µM: Activity [11]
0.8: fold change (FC) [10]
Non-Toxic: Activity [3] | Activity [4] | Activity (HEK-293T) | Activity [8]

Source: ChEMBL document CHEMBL5154854, “Identification of a Vitamin-D Receptor Antagonist, MeTC7, which Inhibits the Growth of Xenograft and Transgenic Tumors In Vivo” (J Med Chem, 2022)
